Assay results as given in ChEMBL document CHEMBL1155175, “Salicylidene acylhydrazides that affect type III protein secretion in Salmonella enterica serovar typhimurium” (Antimicrob Agents Chemother, 2007).
Active and inactive are the calls of the source. The rule behind the calls is not given here.

What was measured:
Salmonella typhimurium [1] = assay: Antibacterial activity against Salmonella enterica serovar Typhimurium TT16729 in mouse RAW264.7 cells assessed as increase in nitric oxide level at 40 uM after 16 hrs; format: functional, organism-based; conditions: Salmonella enterica subsp. enterica serovar Typhimurium
Outline: (§1)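 Opsonized bacteria infect RAW264.7 macrophages (MOI 10:1, gentamicin protection); compound or DMSO present in media from 1 h postinfection. Nitrite accumulated in culture medium at 16 h postinfection measured with Griess reagent (OD525), converted to µM against sodium nitrite standards.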

Salmonella typhimurium [2] = assay: Inhibition of Salmonella enterica serovar Typhimurium TT16729 invasion in MDCK cells at 20 uM by gentamycin protection assay; format: functional, organism-based; conditions: Salmonella enterica subsp. enterica serovar Typhimurium
Outline: (§2)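 Bacteria grown in LB (overnight, then 1:10 subculture 3 h, 37°C, closed tubes) with compound at 20 µM or DMSO, then seeded on MDCK cells in HEPES-DMEM, MOI 10:1. Gentamicin 50 µg/ml for 45 min; cells lysed at 2 h with 0.5% deoxycholate; invasion = CFU at 2 h / CFU seeded, as percentage of input.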

Salmonella typhimurium [3] = assay: Antibacterial activity against Salmonella enterica serovar Typhimurium TT16729 at 20 uM to 40 uM; format: functional, organism-based; conditions: Salmonella enterica subsp. enterica serovar Typhimurium
MDCK = assay: Cytotoxicity against MDCK cells at 20 uM to 40 uM; format: cell-based, Canis lupus familiaris; conditions: dog
Salmonella typhimurium [4] = assay: Antibacterial activity against Salmonella enterica serovar Typhimurium TT16729 assessed as inhibition of SPI1 protein secretion T3SS-mediated invasion in MDCK cells at 20 uM; format: functional, organism-based; conditions: Salmonella enterica subsp. enterica serovar Typhimurium; outline: as §2
Salmonella typhimurium [5] = assay: Antibacterial activity against Salmonella enterica serovar Typhimurium TT16729 expressing SPI1 effector protein assessed as increase in beta-lactamase activity in cytosolic fraction at 20 uM by immunoblotting; format: functional, organism-based; conditions: Salmonella enterica subsp. enterica serovar Typhimurium
Outline: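 TT16729 carrying pAUN-1 (SipB–β-lactamase fusion) grown to invasiveness in kanamycin LB, then 2 h in DMEM with kanamycin, L-glutamine and HEPES; compound 20 µM in all steps, DMSO control. Cells lysed (freeze-thaw, lysozyme 1 mg/ml 1 h 4°C, sonication), 5,000 x g clearing, then 50,000 x g 1 h. Cytosolic fraction assayed by nitrocefin (50 µg/ml, PBS) cleavage at A486, per min per OD600 or µg protein.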

Salmonella typhimurium [6] = assay: Antibacterial activity against Salmonella enterica serovar Typhimurium TT16729 expressing SPI1 effector protein assessed as localization of SipB-beta-lactamase fusion protein in osmotic shock sample at 20 uM by immunoblotting; format: functional, organism-based; conditions: Salmonella enterica subsp. enterica serovar Typhimurium
Salmonella typhimurium [7] = assay: Antibacterial activity against Salmonella enterica serovar Typhimurium TT16729 assessed as decrease in transcription of lacZ-hilA at 40 uM; format: functional, organism-based; conditions: Salmonella enterica subsp. enterica serovar Typhimurium
Salmonella typhimurium [8] = assay: Antibacterial activity against Salmonella enterica serovar Typhimurium TT16729 assessed as decrease in transcription of lacZ-prgH at 40 uM; format: functional, organism-based; conditions: Salmonella enterica subsp. enterica serovar Typhimurium
Salmonella typhimurium [9] = assay: Antibacterial activity against Salmonella enterica serovar Typhimurium TT16729 assessed as decrease in transcription of lacZ-sipC at 40 uM; format: functional, organism-based; conditions: Salmonella enterica subsp. enterica serovar Typhimurium
Salmonella typhimurium [10] = assay: Antibacterial activity against Salmonella enterica serovar Typhimurium TT16729 assessed as decrease in spvA-lacZ expression at 40 uM; format: functional, organism-based; conditions: Salmonella enterica subsp. enterica serovar Typhimurium
Salmonella typhimurium [11] = assay: Antibacterial activity against Salmonella enterica serovar Typhimurium TT16729 in mouse RAW264.7 cells assessed as reduction of intracellular bacterial replication at 40 uM after 16 hrs; format: functional, organism-based; conditions: Salmonella enterica subsp. enterica serovar Typhimurium
Outline: (§3)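 RAW264.7 cells in RPMI/10% FBS infected at MOI 10:1 with LB-agar-grown, mouse-serum-opsonized bacteria; gentamicin 50 µg/ml for 45 min, then 10 µg/ml. Compound added to killing and maintenance media from 1 h postinfection onward. Hypotonic lysis at 2 and 16 h; growth yield = CFU 16 h / CFU 2 h.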

Salmonella typhimurium [12] = assay: Antibacterial activity against Salmonella enterica serovar Typhimurium 14028 in mouse RAW264.7 cells assessed as reduction of intracellular bacterial replication at 40 uM after 16 hrs; format: functional, organism-based; conditions: Salmonella enterica subsp. enterica serovar Typhimurium; outline: as §3
Salmonella typhimurium [13] = assay: Antibacterial activity against Salmonella enterica serovar Typhimurium 14028 in mouse RAW264.7 cells assessed as increase in nitric oxide level at 40 uM after 16 hrs; format: functional, organism-based; conditions: Salmonella enterica subsp. enterica serovar Typhimurium; outline: as §1
RAW264.7 = assay: Effect on nitric oxide production in mouse RAW264.7 cells; format: functional, cell-based
Salmonella typhimurium [14] = assay: Antibacterial activity against Salmonella enterica serovar Typhimurium 14028 assessed as reduction in sseJ-HA fusion protein secretion in hexadecane extracted fraction at 20 and 40 uM by immunoblotting; format: functional, organism-based; conditions: Salmonella enterica subsp. enterica serovar Typhimurium
Outline: (§4)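 Strain 14028 grown overnight in low-pH minimal medium MM5.8 (SPI2-inducing) with compound or DMSO control; whole cells, hexadecane-extractable fraction and cell-free supernatant separated, volumes normalized by OD600, supernatant proteins TCA-precipitated; SseJ-HA detected by immunoblot on 12% SDS-PAGE with anti-HA monoclonal antibody (1:1,000) and chemiluminescence.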

Salmonella typhimurium [15] = assay: Antibacterial activity against Salmonella enterica serovar Typhimurium 14028 assessed as increase in sseJ-HA fusion protein secretion in bacterial cell containing fraction at 20 and 40 uM by immunoblotting; format: functional, organism-based; conditions: Salmonella enterica subsp. enterica serovar Typhimurium; outline: as §4
Salmonella typhimurium [16] = assay: Antibacterial activity against Salmonella enterica serovar Typhimurium TT16729 motility assessed as reduction of swimming zone on soft agar plates at 40 uM; format: functional, Salmonella enterica subsp. enterica serovar Typhimurium
Outline: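 Swimming motility on soft agar (tryptone 10 g/liter, NaCl 5 g/liter, 0.3% agar) prepared 1 day ahead, compound at 40 µM final; 20 µl overnight culture inoculated into agar; zone diameter read after 8 h at 37°C.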

Salmonella typhimurium [17] = assay: Antibacterial activity against Salmonella enterica serovar Typhimurium 14028 assessed as inhibition of sseJ-HA fusion protein secretion by immunoblotting; conditions: Salmonella enterica subsp. enterica serovar Typhimurium
Salmonella typhimurium [18] = assay: Antibacterial activity against Salmonella enterica serovar Typhimurium TT16729 infected mouse RAW264.7 cells assessed as increase in nitric oxide level at 40 uM after 16 hrs in presence of tetracyclin; format: functional, organism-based; conditions: Salmonella enterica subsp. enterica serovar Typhimurium
Outline: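 RAW264.7 cells infected with opsonized strain TT16729 (MOI 10:1, gentamicin protection), compound in medium from 1 h postinfection; bacterial protein synthesis blocked with tetracycline at 2 h postinfection. Medium nitrite measured at 16 h by Griess reagent (OD525) against sodium nitrite standards.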

Salmonella typhimurium [19] = assay: Antibacterial activity against Salmonella enterica serovar Typhimurium TT16729 in mouse RAW264.7 cells assessed as increase in intracellular bacterial replication at 40 uM after 16 hrs; format: functional, organism-based; conditions: Salmonella enterica subsp. enterica serovar Typhimurium; outline: as §3
Salmonella typhimurium [20] = assay: Antibacterial activity against Salmonella enterica serovar Typhimurium 14028 in mouse RAW264.7 cells assessed as reduction of nitric oxide level at 40 uM after 16 hrs; format: functional, organism-based; conditions: Salmonella enterica subsp. enterica serovar Typhimurium; outline: as §1
Salmonella typhimurium [21] = assay: Antibacterial activity against Salmonella enterica serovar Typhimurium TT16729 assessed as reduction in expression of bacterial cell bound flagellin at 80 uM by SDS-PAGE; format: functional, organism-based; conditions: Salmonella enterica subsp. enterica serovar Typhimurium
Outline: (§5)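 Bacteria grown 16–18 h in LB with compound (40 or 80 µM) or DMSO; flagellin released by 150 mM NaCl/10 mM HCl for 5 min at room temperature, bacteria removed by centrifugation, supernatant proteins TCA-precipitated and run on 9% SDS-PAGE; loading normalized by OD600.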

Salmonella typhimurium [22] = assay: Antibacterial activity against Salmonella enterica serovar Typhimurium TT16729 assessed as reduction in expression of bacterial cell bound flagellin at 40 uM by SDS-PAGE; format: functional, organism-based; conditions: Salmonella enterica subsp. enterica serovar Typhimurium; outline: as §5

Row | Compound | Activity (Salmonella typhimurium [2]) | Activity (Salmonella typhimurium [3]) | Activity (MDCK) | Activity (Salmonella typhimurium [4]) | Activity (Salmonella typhimurium [16]) [cm] | other results
1 | O=C(N/N=C/c1cc(Br)cc(Br)c1O)c1cccnc1 | Active | inactive | Non-toxic | Active | 2.7 | Activity (Salmonella typhimurium [1]): Active; Activity (Salmonella typhimurium [5]): Active; Activity (Salmonella typhimurium [6]): inactive; Activity (Salmonella typhimurium [7]): Active; Activity (Salmonella typhimurium [8]): Active; Activity (Salmonella typhimurium [9]): Active; Activity (Salmonella typhimurium [10]): Active; Activity (Salmonella typhimurium [11]): Active; Activity (Salmonella typhimurium [12]): Active; Activity (Salmonella typhimurium [13]): Active; Activity (RAW264.7): inactive; Activity (Salmonella typhimurium [14]): Active; Activity (Salmonella typhimurium [15]): inactive; Activity (Salmonella typhimurium [17]): Active
2 | O=C(N/N=C/c1c(O)ccc2ccccc12)c1ccc(Cl)cc1 | Active | inactive | Non-toxic | Active | 3.1 | Activity (RAW264.7): inactive; Activity (Salmonella typhimurium [18]): Active; Activity (Salmonella typhimurium [14]): Active; Activity (Salmonella typhimurium [15]): inactive; Activity (Salmonella typhimurium [19]): Active; Activity (Salmonella typhimurium [20]): Active; Activity (Salmonella typhimurium [17]): Active
3 | CCOc1cccc(/C=N/NC(=O)C(N)=O)c1O | Active | inactive | Non-toxic | Active | 2.7 | Activity (Salmonella typhimurium [21]): inactive
4 | O=C(N/N=C/c1cc(Br)ccc1O)c1cccnc1 | Active | inactive | Non-toxic | Active | 2.4 | Activity (Salmonella typhimurium [22]): Active
5 | O=C(N/N=C/c1ccc(O)c(O)c1O)c1ccccc1 | Active | inactive | Non-toxic | Active | 3.3 | –
6 | NC(=O)C(=O)N/N=C/c1cc(Br)ccc1O | Active | inactive | Non-toxic | Active | 1.7 | Activity (Salmonella typhimurium [22]): Active; Activity (Salmonella typhimurium [21]): Active
7 | O=C(N/N=C/c1ccc(O)c(O)c1O)c1ccco1 | Active | inactive | Non-toxic | Active | 2.9 | –
8 | O=C(N/N=C/c1cc(Br)cc(Br)c1O)c1ccc([N+](=O)[O-])cc1 | Active | inactive | Non-toxic | Active | 2.9 | –
9 | O=C(N/N=C/c1cc(Cl)cc(Cl)c1O)c1ccccc1 | Active | inactive | Non-toxic | Active | 2.7 | –
